# Results as given in PubChem BioAssay.
# Calls of active or inactive are those of the source.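 How the source made its calls, unless noted: active means viability loss from added drug above about 55%, and viability with drug at most 40%, in both replicates (limit read from the data, passing the limit was not always enough); inconclusive means both conditions met in only one replicate; inactive means neither replicate meets both conditions.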
# How the values were obtained:
# [1] = reducers of endogenous Her2 protein level, primary screen, SKBR3 breast tumor cells, AlphaScreen, ATP viability (AID 461;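 active means Her2 level under about 52% in both replicate screens, with viability over 70% of control, limit read from the data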;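 on Her2 level: lower value means less Her2 protein in the cells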;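 on viability: percent of carrier control wells set as 100% viability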); settings: 18-24 h, measured here: SKBR3 viability, ATP luminescence, at 10 µM
# [2] = biological target: Receptor tyrosine-protein kinase erbB-2 (Homo sapiens) (UniProt P04626); experiment: as above; settings: 18-24 h, at 10 µM, stronger effect = lower value
# [3] = SK-BR-3 cell growth inhibitors, pilot screen, 24 h, human (AID 572;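 active means viability at or below 10% of carrier control in both of two separate runs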;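 further: compound exposure lasted between 18 and 24 h rather than exactly 24 h; 100% = carrier-treated control wells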); settings: SK-BR-3 viability, CellTiter-Glo luminescence, at 10 µM, stronger effect = lower value
# [4] = HUVEC growth inhibition – cell-based, human, primary screen (AID 575;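 active means viability at or below 30% in both replicate assays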;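 further: 100% = median of untreated cell wells with 0.1% DMSO on each plate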); settings: HUVEC proliferation, CellTiter-Glo luminescence, 72 h; at 10 µM; stronger effect = lower value
# Summary of the method: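 System: primary human umbilical vein endothelial cells; Quantity: 1250 endothelial cells in each well; Buffer or medium: supplemented EBM, 2% fetal bovine serum; Doses: one dose, 10 µM final, 0.1% DMSO; Incubation: 72 h compound incubation; Technique: ATP-based CellTiter-Glo luminescent read; Evaluation: percent of median DMSO-control luminescence; Controls: vehicle and MePR control wells.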
# [5] = growth inhibitors of H69AR lung tumor, primary screen, human, duplicate replicates (AID 580;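 active means viability at or under a set limit in both replicates, limit being median viability minus 3 SD, cut at about 48% in these data, passing the limit was not always enough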;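 further: 100% = mean luminescence of untreated wells and 0% = no signal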); settings: H69AR lung tumor cells viability, ATP luminescence, 72 h; at 10 µM; stronger effect = lower value
# [6] = reversal of MRP1-mediated doxorubicin resistance, pilot screen, H69AR cells, doxorubicin co-treatment (AID 601); settings: CellTiter-Glo, 72 h, at 10 µM; for differential viability (reversal): stronger effect = higher value
# [7] = 384-well plate pilot, post-Golgi transport modulator project, inhibition of yeast transport mutant growth (AID 636; in the data active means inhibition above about 31%); settings: absorbance 615 nm, about 18 h, stronger effect = higher value
# [8] = growth suppression of yeast trafficking mutant, preliminary HTS, modulators of trafficking downstream of Golgi apparatus project, 1536-format plate, OD 615 nm (AID 637; in the data active means inhibition above about 30%); settings: yeast transport mutant growth, absorbance 615 nm, 18 h; stronger effect = higher value
# [9] = H69AR cells + 2 uM doxorubicin, measured here: viability with 2 uM doxorubicin, stronger effect = lower value
# [10] = H69AR cells, compound alone cytotoxicity
# Sequence of Receptor tyrosine-protein kinase erbB-2 (Homo sapiens) (P04626 whole entry, looked up): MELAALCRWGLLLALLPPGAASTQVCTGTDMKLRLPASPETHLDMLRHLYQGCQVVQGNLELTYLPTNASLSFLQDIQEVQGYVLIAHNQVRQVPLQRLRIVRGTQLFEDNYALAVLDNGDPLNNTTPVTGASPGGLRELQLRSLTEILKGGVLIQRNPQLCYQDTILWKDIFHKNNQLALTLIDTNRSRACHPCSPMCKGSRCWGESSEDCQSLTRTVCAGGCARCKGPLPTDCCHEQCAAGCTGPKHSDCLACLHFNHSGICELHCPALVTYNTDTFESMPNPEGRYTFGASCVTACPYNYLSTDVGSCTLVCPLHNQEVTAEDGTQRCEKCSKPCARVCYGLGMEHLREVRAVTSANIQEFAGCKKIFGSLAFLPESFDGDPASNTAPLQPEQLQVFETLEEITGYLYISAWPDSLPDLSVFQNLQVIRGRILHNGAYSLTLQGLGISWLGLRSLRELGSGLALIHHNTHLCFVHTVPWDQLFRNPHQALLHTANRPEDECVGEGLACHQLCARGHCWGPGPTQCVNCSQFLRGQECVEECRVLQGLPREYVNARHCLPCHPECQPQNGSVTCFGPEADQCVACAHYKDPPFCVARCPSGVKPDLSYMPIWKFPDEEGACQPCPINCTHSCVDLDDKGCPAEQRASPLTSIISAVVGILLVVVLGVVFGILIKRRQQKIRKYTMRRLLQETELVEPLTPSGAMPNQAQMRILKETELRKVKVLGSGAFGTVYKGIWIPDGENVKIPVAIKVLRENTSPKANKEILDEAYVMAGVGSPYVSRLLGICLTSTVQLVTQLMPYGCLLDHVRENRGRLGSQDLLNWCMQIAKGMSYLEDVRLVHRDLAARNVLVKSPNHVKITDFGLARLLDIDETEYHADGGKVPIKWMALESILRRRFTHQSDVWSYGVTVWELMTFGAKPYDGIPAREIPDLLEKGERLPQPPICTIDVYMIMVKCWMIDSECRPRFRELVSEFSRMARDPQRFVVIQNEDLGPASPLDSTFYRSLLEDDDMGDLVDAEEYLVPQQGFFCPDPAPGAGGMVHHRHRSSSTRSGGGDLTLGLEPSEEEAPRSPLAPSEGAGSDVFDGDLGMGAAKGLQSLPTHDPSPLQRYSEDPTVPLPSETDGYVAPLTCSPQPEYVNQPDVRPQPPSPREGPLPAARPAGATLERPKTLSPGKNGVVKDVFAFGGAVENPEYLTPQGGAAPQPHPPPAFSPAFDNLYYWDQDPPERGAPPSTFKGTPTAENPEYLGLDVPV
Structure (SMILES),viability [1] [%],Her2 level [2],viability [3],viability [4],viability [5],differential viability (reversal) ([6]; H69AR cells + 2 uM doxorubicin),"viability [6, 9] [%]","viability [6, 10] [%]",inhibition [7],inhibition [8]
CCOc1ccc2[nH]cc(C(=O)N3CCN(CC)CC3)c(=O)c2c1,98,104% (inactive),98% (inactive),91.2% (inactive),89.6% (inactive),-14.2% (inactive),104,89.6,2.67% (inactive),19% (inactive)
CCCCc1ccc(NC(=O)COCC)cc1,110,94% (inactive),110% (inactive),92.1% (inactive),93.1% (inactive),7.21% (inactive),85.9,93.1,-2.63% (inactive),5.08% (inactive)
CCOC(=O)CCC(=O)Nc1ccc(S(=O)(=O)N2CCCC2)cc1,94.5,102% (inactive),94.5% (inactive),105% (inactive),102% (inactive),5.38% (inactive),96.3,102,-3.68% (inactive),-4.6% (inactive)
Cc1csc(NC(=O)CCS(=O)(=O)c2ccc(Br)cc2)n1,99.5,96.5% (inactive),99.5% (inactive),82.5% (inactive),73% (inactive),-2.92% (inactive),75.9,73,-0.81% (inactive),22.7% (inactive)
Cc1[nH]c2c(C)cccc2c(=O)c1Br,104,81% (inactive),104% (inactive),114% (inactive),91.9% (inactive),3.28% (inactive),88.7,91.9,-6.93% (inactive),6.07% (inactive)
Cc1ccc(CNC(=O)CCCn2c(=O)c3ccccc3n(CC(=O)NCc3ccco3)c2=O)cc1,90.5,144% (inactive),90.5% (inactive),104% (inactive),89.6% (inactive),-1.43% (inactive),91,89.6,2.76% (inactive),12.6% (inactive)
COC(=O)c1ccc(Oc2nc(NC(C)C)nc(N(C)C)n2)cc1,102,91.5% (inactive),102% (inactive),97.2% (inactive),89.5% (inactive),-7.6% (inactive),97.1,89.5,-5.14% (inactive),-2.46% (inactive)
Cc1ccc(S(=O)(=O)NCCNC(=O)C2CCCNC2=O)cc1 (stereo not given),93.5,86.5% (inactive),93.5% (inactive),103% (inactive),105% (inactive),12% (inactive),92.9,105,-4.67% (inactive),1.8% (inactive)
Cc1cc(=O)[nH]c(S/C=C/c2ccccc2)n1,91.5,95% (inactive),91.5% (inactive),77% (inactive),79.9% (inactive),0.47% (inactive),79.4,79.9,-3.12% (inactive),-2.86% (inactive)
COc1ccc(-n2nc(C(=O)NCC(=O)NCC3CCCO3)c3ccccc3c2=O)cc1 (stereo not given),120,86.5% (inactive),120% (inactive),103% (inactive),85.5% (inactive),-6.73% (inactive),92.2,85.5,-0.78% (inactive),1.15% (inactive)
COC(=O)c1cc(OC)c(OC)cc1NC(=O)CC1CCCCC1,104,96.5% (inactive),104% (inactive),99.3% (inactive),103% (inactive),9.91% (inactive),93.6,103,0.79% (inactive),-2.9% (inactive)
COc1ccccc1C(=O)NC(C)C(c1cccs1)N1CCN(C)CC1 (stereo not given),103,149% (inactive),103% (inactive),78.9% (inactive),91.1% (inactive),-0.4% (inactive),91.5,91.1,1.58% (inactive),-6.67% (inactive)
O=C(CN1CCN(c2nc(-c3ccccc3)cs2)CC1)Nc1ccc2c(c1)OCO2,90.5,99% (inactive),90.5% (inactive),89.9% (inactive),101% (inactive),5.71% (inactive),95.5,101,-3.87% (inactive),-7.1% (inactive)
Nc1nc2n(n1)C(c1cccc(Cl)c1)CC(c1ccc(F)cc1)N2 (stereo not given),86.5,97.5% (inactive),86.5% (inactive),106% (inactive),100% (inactive),-10.5% (inactive),111,100,-5.47% (inactive),-0.83% (inactive)
OC1(c2cccc(C(F)(F)F)c2)CCNCC1,110,91% (inactive),110% (inactive),96.5% (inactive),90.8% (inactive),4.62% (inactive),86.2,90.8,-8.53% (inactive),-3.02% (inactive)
